From ChEMBL document CHEMBL3091279, “Discovery and SAR studies of methionine-proline anilides as dengue virus NS2B-NS3 protease inhibitors” (Bioorg Med Chem Lett, 2013)
Structures can show the parent of a compound that is named as a salt. Calls of active or inactive are those of the source. The rule behind the calls is not given here. Non-standard residues stand in square brackets, D forms with d. Residues, ends and D or L forms follow the SMILES beside them. *: point of attachment. Pbf = Cc1c(C)c(S(=O)(=O)*)c(C)c2c1OC(C)(C)C2; Met(O2) = CS(=O)(=O)CC[C@H](N)C(=O)O; Met(O) = CS(=O)CC[C@H](N)C(=O)O; pNA = O=[N+]([O-])c1ccc(N*)cc1; Boc = CC(C)(C)OC(=O)*; NHBn = c1ccc(CN*)cc1; Tfa = O=C(C(F)(F)F)*; NHPh = c1ccc(N*)cc1

Test system: dengue virus type 2
Experiment: Inhibition of Dengue virus serotype 2 NS2B-NS3 protease using benzoyl-Nle-Lys-Arg-Arg-AMC as substrate assessed as remaining activity at 200 uM incubated for 3 mins followed by substrate addition by fluorescence spectrophotometric analysis relative to control
In short: (§1)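 DENV2 NS2B-NS3 protease expressed from a plasmid. Enzyme preincubated with inhibitor 3 min, then Bz-Nle-Lys-Arg-Arg-AMC (33 or 66 µM) added. Remaining activity read by fluorescence, ex 356/em 438 nm. Triplicate averages. Ki from Dixon plot (1/v vs inhibitor) at the two substrate levels.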
In the case of `CSCC[C@H](N)C(=O)N1CCC[C@H]1C(=O)NCc1ccc([N+](=O)[O-])cc1`, the Activity is reported as 36%. In the case of `CC(C)(C)OC(=O)N[C@@H](Cc1ccccc1)C(=O)N1CCC[C@H]1C(=O)Nc1ccc([N+](=O)[O-])cc1` (Boc-Phe-Pro-pNA), the Activity is reported as 25%. In the case of `CSCC[C@H](N)C(=O)N1CCC[C@H]1C(=O)Nc1ccccc1` (H-Met-Pro-NHPh), the Activity is reported as 60%. Compound `N[C@@H](Cc1ccccc1)C(=O)N1CCC[C@H]1C(=O)Nc1ccc([N+](=O)[O-])cc1` (H-Phe-Pro-pNA) has an Activity of 31%.

Test system: dengue virus type 2
Experiment: Inhibition of Dengue virus serotype 2 NS2B-NS3 protease using benzoyl-Nle-Lys-Arg-Arg-AMC as substrate assessed as remaining activity at 20 uM incubated for 3 mins followed by substrate addition by fluorescence spectrophotometric analysis relative to control
In short: as §1
`COc1ccc(CN[C@@H](CCSC)C(=O)N2CCC[C@H]2C(=O)Nc2ccc([N+](=O)[O-])cc2)cc1` gave an Activity of 90%. With `CSCC[C@H](N)C(=O)N1CCC[C@@H]1C(=O)Nc1ccc([N+](=O)[O-])cc1` the Activity was 71%. For `CSCC[C@H](N)C(=O)N1CCC[C@H]1C(=O)Nc1cccc([N+](=O)[O-])c1`, the Activity was 37%. `CSCC[C@H](N)C(=O)N1CCC[C@H]1C(=O)Nc1ccccc1[N+](=O)[O-]` showed an Activity of 96%. `CSCC[C@H](NCc1ccc([N+](=O)[O-])cc1)C(=O)N1CCC[C@H]1C(=O)Nc1ccc([N+](=O)[O-])cc1` showed an Activity of 38%. For `Cc1c(C)c(S(=O)(=O)NC(=N)NCCC[C@H](NC(=O)OC(C)(C)C)C(=O)N2CCC[C@H]2C(=O)Nc2ccc([N+](=O)[O-])cc2)c(C)c2c1OC(C)(C)C2` (Boc-Arg(Pbf)-Pro-pNA), the Activity was 90%. For `Cc1c(C)c(S(=O)(=O)NC(=N)NCCC[C@H](N)C(=O)N2CCC[C@H]2C(=O)Nc2ccc([N+](=O)[O-])cc2)c(C)c2c1OC(C)(C)C2` (H-Arg(Pbf)-Pro-pNA), the Activity was 106%. For `N=C(N)NCCC[C@H](N)C(=O)N1CCC[C@H]1C(=O)Nc1ccc([N+](=O)[O-])cc1` (H-Arg-Pro-pNA), the Activity was 93%. Compound `CS(=O)(=O)CC[C@H](N)C(=O)N1CCC[C@H]1C(=O)Nc1ccc([N+](=O)[O-])cc1` (H-[Met(O2)]-Pro-pNA) has an Activity of 103%. `C[S+]([O-])CC[C@H](N)C(=O)N1CCC[C@H]1C(=O)Nc1ccc([N+](=O)[O-])cc1` (stereo partly specified) (H-[Met(O)]-Pro-pNA) showed an Activity of 99%.

Test system: dengue virus type 2
Experiment: Inhibition of Dengue virus serotype 2 NS2B-NS3 protease using benzoyl-Nle-Lys-Arg-Arg-AMC as substrate assessed as remaining activity at 15 uM incubated for 3 mins followed by substrate addition by fluorescence spectrophotometric analysis relative to control
In short: as §1
Compound `CSCC[C@H](N)C(=O)N1CCC[C@H]1C(=O)Nc1ccc([N+](=O)[O-])cc1` has an Activity of 31%. Work on `CSCC[C@H](NC(=O)OC(C)(C)C)C(=O)N1CCC[C@H]1C(=O)Nc1ccc([N+](=O)[O-])cc1` (Boc-Met-Pro-pNA) yielded an Activity of 45%. `CSCC[C@H](N)C(=O)N1CCC[C@H]1C(=O)NCc1ccccc1` (H-Met-Pro-NHBn) showed an Activity of 58%. Compound `CSCC[C@H](NC(=O)C(F)(F)F)C(=O)N1CCC[C@H]1C(=O)Nc1ccc([N+](=O)[O-])cc1` (Tfa-Met-Pro-pNA) has an Activity of 54%.

Test system: dengue virus type 2
Experiment: Inhibition of Dengue virus serotype 2 NS2B-NS3 protease using benzoyl-Nle-Lys-Arg-Arg-AMC as substrate assessed as fluorescence changes after 0.2 to 1 min by fluorescence spectrophotometric analysis
In short: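 Fluorescence interference check. Fluorescence change over time followed in three parallel runs at 37 °C in pH 9.0 Tris buffer: NS2B-NS3 with inhibitor, NS2B-NS3 with Bz-Nle-Lys-Arg-Arg-AMC, and NS2B-NS3 with substrate plus inhibitor. Read at ex 356/em 438 nm.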
For `CSCC[C@H](NC(=O)OC(C)(C)C)C(=O)N1CCC[C@H]1C(=O)Nc1ccc([N+](=O)[O-])cc1` (Boc-Met-Pro-pNA), the inhibition was “Active”.

Test system: not listed separately
Experiment: Competitive inhibition of Dengue virus serotype 2 NS2B-NS3 protease using benzoyl-Nle-Lys-Arg-Arg-AMC as substrate by Dixon plot analysis
Design: species or system dengue virus type 2
In short: as §1
Compound `CSCC[C@H](N)C(=O)N1CCC[C@H]1C(=O)Nc1ccc([N+](=O)[O-])cc1` has a Ki of 4.9 µM. `CSCC[C@H](NC(=O)OC(C)(C)C)C(=O)N1CCC[C@H]1C(=O)Nc1ccc([N+](=O)[O-])cc1` (Boc-Met-Pro-pNA) showed a Ki of 10.5 µM.
